Source: ChEMBL document CHEMBL2062453, “Lead optimization through VLAK protocol: new annelated pyrrolo-pyrimidine derivatives as antitumor agents” (2012)

Legend:
Assay type in all cases: functional
T47D = assay: Cytotoxicity against human T47D cells after 48 hrs by SRB assay
Summary of the method: (§1)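 NCI 60-panel five-dose screen. Cells in RPMI 1640 with 5% FBS and 2 mM glutamine, plated at 5000–40,000 cells/well and preincubated 24 h at 37 °C under 5% CO2. Five 10-fold or half-log dilutions were added from a DMSO stock for 48 h. Cells were TCA-fixed (SR settled cells: 16% final), SRB-stained and read at 515 nm. GI50 was taken where (Ti−Tz)/(C−Tz)×100 = 50.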

HCC 2998 = assay: Cytotoxicity against human HCC2998 cells after 48 hrs by SRB assay; conditions: HCC 2998, 48 h
Summary of the method: (§2)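 NCI 60-cell five-dose screen. Cells grown in RPMI 1640 with 5% FBS and 2 mM glutamine, plated at 5000–40,000 cells/well, and preincubated 24 h at 37 °C in 5% CO2. Time-zero plates fixed with TCA. Five serial dilutions of DMSO stock added, then 48 h exposure. TCA fixation, 0.4% SRB staining, absorbance read at 515 nm. GI50 from [(Ti−Tz)/(C−Tz)]×100 = 50.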

OVCAR-4 = assay: Cytotoxicity against human OVCAR4 cells after 48 hrs by SRB assay; conditions: OVCAR-4, 48 h
Summary of the method: (§3)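 Five-dose screen, 10-fold or ½-log dilutions, compound stock in DMSO. Cells were in RPMI 1640 with 5% FBS and 2 mM glutamine at 5000–40,000 cells/well, preincubated 24 h, 37 °C, 5% CO₂, with a time-zero plate TCA-fixed. After 48 h drug exposure, cells were TCA-fixed and stained with 0.4% SRB, read at 515 nm. GI50, TGI and LC50 were derived from time-zero, control and test absorbances.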

NCI-H322M = assay: Cytotoxicity against human NCI-H322M cells after 48 hrs by SRB assay; summary of the method: as §3
COLO 205 = assay: Cytotoxicity against human COLO205 cells after 48 hrs by SRB assay; conditions: COLO 205, 48 h; summary of the method: as §2
NCI-H460 = assay: Cytotoxicity against human NCI-H460 cells after 48 hrs by SRB assay; conditions: NCI-H460, 48 h; summary of the method: as §3
CCRF-CEM = assay: Cytotoxicity against human CCRF-CEM cells after 48 hrs by SRB assay; summary of the method: as §2
HCT-15 = assay: Cytotoxicity against human HCT15 cells after 48 hrs by SRB assay; conditions: HCT-15, 48 h; summary of the method: as §2
MDA-MB-435 = assay: Cytotoxicity against human MDA-MB-435 cells after 48 hrs by SRB assay; conditions: MDA-MB-435, 48 h; summary of the method: as §2
TK-10 = assay: Cytotoxicity against human TK10 cells after 48 hrs by SRB assay; conditions: TK-10, 48 h; summary of the method: as §1
EKVX = assay: Cytotoxicity against human EKVX cells after 48 hrs by SRB assay; summary of the method: as §2
Malme-3M = assay: Cytotoxicity against human MALME-3M cells after 48 hrs by SRB assay; summary of the method: as §2
SK-MEL-2 = assay: Cytotoxicity against human SK-MEL-2 cells after 48 hrs by SRB assay; conditions: SK-MEL-2, 48 h; summary of the method: as §3
A549 = assay: Cytotoxicity against human A549 cells after 48 hrs by SRB assay; conditions: A549, 48 h; summary of the method: as §2
PC-3 = assay: Cytotoxicity against human PC3 cells after 48 hrs by SRB assay; conditions: PC-3, 48 h; summary of the method: as §3
Hs-578T = assay: Cytotoxicity against human Hs578T cells after 48 hrs by SRB assay; summary of the method: as §2
CAKI-1 = assay: Cytotoxicity against human Caki1 cells after 48 hrs by SRB assay; conditions: CAKI-1, 48 h; summary of the method: as §2
SN12C = assay: Cytotoxicity against human SN12C cells after 48 hrs by SRB assay; summary of the method: as §3
MDA-MB-468 = assay: Cytotoxicity against human MDA-MB-468 cells after 48 hrs by SRB assay; conditions: MDA-MB-468, 48 h; summary of the method: as §3
SF-268 = assay: Cytotoxicity against human SF268 cells after 48 hrs by SRB assay; conditions: SF-268, 48 h; summary of the method: as §3
KM12 = assay: Cytotoxicity against human KM12 cells after 48 hrs by SRB assay; conditions: KM12, 48 h; summary of the method: as §2
OVCAR-5 = assay: Cytotoxicity against human OVCAR5 cells after 48 hrs by SRB assay; conditions: OVCAR-5, 48 h; summary of the method: as §3
SNB-19 = assay: Cytotoxicity against human SNB19 cells after 48 hrs by SRB assay; conditions: SNB-19, 48 h; summary of the method: as §3
SK-MEL-5 = assay: Cytotoxicity against human SK-MEL-5 cells after 48 hrs by SRB assay; conditions: SK-MEL-5, 48 h; summary of the method: as §3
NCI/ADR-RES = assay: Cytotoxicity against human NCI/ADR-RES cells after 48 hrs by SRB assay; summary of the method: as §3
M14 = assay: Cytotoxicity against human M14 cells after 48 hrs by SRB assay; conditions: M14, 48 h; summary of the method: as §2
MCF7 = assay: Cytotoxicity against human MCF7 cells after 48 hrs by SRB assay; conditions: MCF7, 48 h; summary of the method: as §2
HCT-116 = assay: Cytotoxicity against human HCT116 cells after 48 hrs by SRB assay; conditions: HCT-116, 48 h; summary of the method: as §2

CSC1=Nc2c(c(C)c(-c3ccccc3)n2CCCCl)C2=NC(=O)CN12
GI50 (T47D): 2.63 µM | LC50 (T47D): 95.5 µM | TGI (T47D; read-out: pTGI (converted)): 11 µM | GI50 (HCC 2998): 4.57 µM | LC50 (HCC 2998): 64.6 µM | TGI (HCC 2998; read-out: pTGI (converted)): 19.5 µM | GI50 (OVCAR-4): 6.76 µM | LC50 (OVCAR-4): > 100 µM | TGI (OVCAR-4; read-out: pTGI (converted)): 44.7 µM | GI50 (NCI-H322M): 9.77 µM | LC50 (NCI-H322M): 58.9 µM | TGI (NCI-H322M; read-out: pTGI (converted)): 24.5 µM | GI50 (COLO 205): 4.17 µM | LC50 (COLO 205): 47.9 µM | TGI (COLO 205; read-out: pTGI (converted)): 15.1 µM | GI50 (NCI-H460): 3.72 µM | LC50 (NCI-H460): 56.2 µM | TGI (NCI-H460; read-out: pTGI (converted)): 15.1 µM | GI50 (CCRF-CEM): 5.13 µM | LC50 (CCRF-CEM): > 100 µM | TGI (CCRF-CEM; read-out: pTGI (converted)): > 100 µM | GI50 (HCT-15): 4.07 µM | LC50 (HCT-15): > 100 µM | TGI (HCT-15; read-out: pTGI (converted)): 21.4 µM | GI50 (MDA-MB-435): 2.04 µM | LC50 (MDA-MB-435): 17.4 µM | TGI (MDA-MB-435; read-out: pTGI (converted)): 4.68 µM | GI50 (TK-10): 8.51 µM | LC50 (TK-10): > 100 µM | TGI (TK-10; read-out: pTGI (converted)): 77.6 µM | GI50 (EKVX): 6.92 µM | LC50 (EKVX): > 100 µM | TGI (EKVX; read-out: pTGI (converted)): 30.9 µM | GI50 (Malme-3M): 8.32 µM | LC50 (Malme-3M): 58.9 µM | TGI (Malme-3M; read-out: pTGI (converted)): 23.4 µM | GI50 (SK-MEL-2): 10.5 µM | LC50 (SK-MEL-2): 74.1 µM | TGI (SK-MEL-2; read-out: pTGI (converted)): 27.5 µM | GI50 (A549): 7.76 µM | LC50 (A549): > 100 µM | TGI (A549; read-out: pTGI (converted)): 66.1 µM | GI50 (PC-3): 8.71 µM | LC50 (PC-3): > 100 µM | TGI (PC-3; read-out: pTGI (converted)): > 100 µM | GI50 (Hs-578T): 6.31 µM | LC50 (Hs-578T): > 100 µM | TGI (Hs-578T; read-out: pTGI (converted)): 34.7 µM | GI50 (CAKI-1): 4.57 µM | LC50 (CAKI-1): > 100 µM | TGI (CAKI-1; read-out: pTGI (converted)): 28.2 µM | GI50 (SN12C): 6.31 µM | LC50 (SN12C): > 100 µM | TGI (SN12C; read-out: pTGI (converted)): 38.9 µM | GI50 (MDA-MB-468): 3.16 µM | LC50 (MDA-MB-468): 60.3 µM | TGI (MDA-MB-468; read-out: pTGI (converted)): 13.2 µM | GI50 (SF-268): 8.51 µM | LC50 (SF-268): > 100 µM | TGI (SF-268; read-out: pTGI (converted)): 47.9 µM | GI50 (KM12): 4.17 µM | LC50 (KM12): 81.3 µM | TGI (KM12; read-out: pTGI (converted)): 18.6 µM | GI50 (OVCAR-5): 11.5 µM | LC50 (OVCAR-5): > 100 µM | TGI (OVCAR-5; read-out: pTGI (converted)): 38 µM | GI50 (SNB-19): 3.98 µM | LC50 (SNB-19): 45.7 µM | TGI (SNB-19; read-out: pTGI (converted)): 17.8 µM | GI50 (SK-MEL-5): 3.47 µM | LC50 (SK-MEL-5): 38 µM | TGI (SK-MEL-5; read-out: pTGI (converted)): 14.1 µM | GI50 (NCI/ADR-RES): 4.27 µM | LC50 (NCI/ADR-RES): > 100 µM | TGI (NCI/ADR-RES; read-out: pTGI (converted)): > 100 µM | GI50 (M14): 3.31 µM | LC50 (M14): > 100 µM | TGI (M14; read-out: pTGI (converted)): 15.1 µM | GI50 (MCF7): 3.39 µM | LC50 (MCF7): 77.6 µM | TGI (MCF7; read-out: pTGI (converted)): 16.6 µM | GI50 (HCT-116): 3.16 µM | LC50 (HCT-116): > 100 µM | TGI (HCT-116; read-out: pTGI (converted)): 47.9 µM
